Results reported in ChEMBL document CHEMBL1158118, “Decaspirones F-I, bioactive secondary metabolites from the saprophytic fungus Helicoma viridis” (2006).
Activity calls are given as the source filed them. No cut-off for these calls is given here.

Key:
[1] = tested on: Pseudomonas aeruginosa; test: Antibacterial activity against […] Pseudomonas aeruginosa ATCC 27853 at 100 ug/disk by standard disk assay; type: functional; conditions: read-out: IZ
Outline: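 Disk diffusion on agar; compounds loaded onto 6 mm paper disks at 100 µg/disk and placed on the plate surface. Plates incubated at 37 °C for 24 h, then zone of inhibition recorded in mm. Ciprofloxacin at 100 µg/disk served as reference.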

[2] = tested on: Staphylococcus aureus; test: Antibacterial activity against Staphylococcus aureus ATCC 6538 at 100 ug/disk by standard disk assay; type: functional, organism-based
Outline: (§1)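 Test compound loaded onto 6 mm paper disks at 100 µg/disk and laid on the agar surface. Plates incubated at 37 °C for 24 h, then scored for a zone of inhibition.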

[3] = tested on: Streptococcus mutans; test: Antibacterial activity against Streptococcus mutans ATCC 25175 at 100 ug/disk by standard disk assay; type: functional, organism-based; outline: as §1
[4] = tested on: Enterococcus faecalis; test: Antibacterial activity against Enterococcus faecalis ATCC 19433 at 100 ug/disk by standard disk assay; type: functional, organism-based; outline: as §1
[5] = tested on: Micrococcus luteus; test: Antibacterial activity against Sarcina lutea CMCC B28001 at 100 ug/disk by standard disk assay; type: functional, organism-based; outline: as §1
[6] = tested on: Geotrichum candidum; test: Antifungal activity against Geotrichum candidum AS2.498 at 100 ug/disk by standard disk assay; type: functional, organism-based
Outline: (§2)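 Paper disks (6 mm diameter) carrying 100 µg of test compound placed on the agar surface. Plates kept at 25 °C for 48 h and checked for a zone of inhibition.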

[7] = tested on: Candida albicans; test: Antifungal activity against Candida albicans ATCC 10231 at 100 ug/disk by standard disk assay; type: functional, organism-based; outline: as §2
[8] = tested on: Aspergillus fumigatus; test: Antifungal activity against Aspergillus fumigatus ATCC 10894 at 100 ug/disk by standard disk assay; type: functional, organism-based; outline: as §2
[9] = tested on: Lactococcus lactis; test: Antibacterial activity against Lactococcus lactis PCM 2379 at 100 ug/disk by standard disk assay; type: functional; conditions: read-out: IZ; outline: as §1

SMILES	zone of inhibition at 100 µg/disc [1] [mm]	Activity [2]	Activity [3]	Activity [4]	Activity [5]	Activity [6]	Activity [7]	Activity [8]	zone of inhibition at 100 µg/disc [9] [mm]
O=C(O)c1cn(C2CC2)c2cc(N3CCNCC3)c(F)cc2c1=O [CIPROFLOXACIN]	22	–	–	–	–	–	–	–	–
O[C@@H]1C=C[C@H](O)[C@@H]2[C@@H]1C1(C=C[C@@H]2O)Oc2cccc3cccc(c23)O1 [DECASPIRONE F]	8	inactive	inactive	inactive	inactive	inactive	inactive	inactive	–
O=C1CC[C@@H](O)[C@@H]2[C@@H]1[C@@H](O)C=CC21Oc2cccc3cccc(c23)O1 [DECASPIRONE G]	8	inactive	inactive	inactive	inactive	inactive	inactive	inactive	12
O[C@H]1[C@@H]2[C@H]([C@@H](O)C=CC23Oc2cccc4cccc(c24)O3)[C@@H](O)C[C@@H]1O [DECASPIRONE H]	8	inactive	inactive	inactive	inactive	inactive	inactive	inactive	–
O=C1CCC(O)c2c(Oc3cccc4cccc(O)c34)cccc21 (centres undefined) [DECASPIRONE I]	8	inactive	inactive	inactive	inactive	inactive	inactive	inactive	–
